Test results taken from ChEMBL document CHEMBL1137728, “Synthesis of novel thiazolone-based compounds containing pyrazoline moiety and evaluation of their anticancer activity” (2009).

Key:
Assay type in all cases: functional
[1] = test system: HL-60(TB); assay: Growth inhibition of human HL-60(TB) cells after 48 hrs by SRB assay; details: HL-60, 48 h
Summary of the method: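 Five-dose NCI-60 assay at 10-fold dilutions, 10^-4 to 10^-8 M, 48 h continuous exposure; SRB protein staining. Absorbance at time zero, untreated control and each concentration gives percent growth. GI50 is the concentration giving 50% lower net protein increase than controls. Values beyond the range tested are reported as above or below the extreme concentration.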

[2] = test system: SK-MEL-5; assay: Anticancer activity against human SK-MEL-5 cells assessed as cell growth at 10 uM after 48 hrs by SRB assay; details: SK-MEL-5, 48 h, read-out: Activity
Summary of the method: (§1)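 US NCI one-dose screen across about 60 human tumour cell lines. A single concentration of 10^-5 M was applied with 48 h continuous exposure. The end point was sulforhodamine B protein staining, read spectrophotometrically. Results are given as percent growth of treated cells relative to untreated controls.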

[3] = test system: UACC-62; assay: Growth inhibition of human UACC62 cells after 48 hrs by SRB assay; details: UACC-62, 48 h
Summary of the method: (§2)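 NCI five-dose screen across about 60 human tumour cell lines, at 10-fold dilutions from 10^-4 to 10^-8 M with 48 h continuous exposure, read by SRB. Percent growth used time-zero, untreated control and treated absorbances. GI50 was the concentration giving 50% lower net protein increase than controls. Values beyond the tested range were reported as more or less than the maximum or minimum concentration.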

[4] = test system: SK-MEL-5; assay: Growth inhibition of human SK-MEL-5 cells after 48 hrs by SRB assay; details: SK-MEL-5, 48 h; for TGI: read-out: pTGI (converted); summary of the method: as §2
[5] = test system: SK-MEL-28; assay: Growth inhibition of human SK-MEL-28 cells after 48 hrs by SRB assay; details: SK-MEL-28, 48 h; summary of the method: as §2
[6] = Growth inhibition of human […] cells after 48 hrs by SRB assay; details: for TGI: read-out: pTGI (converted); summary of the method: as §2
[7] = Anticancer activity against human NCI60 cells assessed as cell growth at 10 uM after 48 hrs by SRB assay; details: NCI60, 48 h, read-out: Activity; summary of the method: as §1
[8] = test system: SNB-75; assay: Growth inhibition of human SNB75 cells after 48 hrs by SRB assay; details: SNB-75, 48 h; for TGI: read-out: pTGI (converted); summary of the method: as §2
[9] = test system: HT-29; assay: Growth inhibition of human HT-29 cells after 48 hrs by SRB assay; details: HT-29, 48 h; summary of the method: as §2
[10] = test system: SR; assay: Anticancer activity against human SR cells assessed as cell growth at 10 uM after 48 hrs by SRB assay; details: read-out: Activity; summary of the method: as §1
[11] = test system: LOX IMVI; assay: Growth inhibition of human LOXIMVI cells after 48 hrs by SRB assay; details: for TGI: read-out: pTGI (converted); summary of the method: as §2
[12] = test system: CCRF-CEM; assay: Anticancer activity against human CCRF-CEM cells assessed as cell growth at 10 uM after 48 hrs by SRB assay; details: read-out: Activity; summary of the method: as §1
[13] = test system: HCT-116; assay: Growth inhibition of human HCT116 cells after 48 hrs by SRB assay; details: HCT-116, 48 h; summary of the method: as §2
[14] = test system: Malme-3M; assay: Growth inhibition of human MALME-3M cells after 48 hrs by SRB assay; summary of the method: as §2
[15] = test system: TK-10; assay: Growth inhibition of human TK10 cells after 48 hrs by SRB assay; details: TK-10, 48 h; summary of the method: as §2
[16] = test system: DU-145; assay: Growth inhibition of human DU145 cells after 48 hrs by SRB assay; details: DU-145, 48 h; summary of the method: as §2
[17] = test system: SNB-19; assay: Growth inhibition of human SNB19 cells after 48 hrs by SRB assay; details: SNB-19, 48 h; summary of the method: as §2
[18] = test system: SF-268; assay: Growth inhibition of human SF268 cells after 48 hrs by SRB assay; details: SF-268, 48 h; summary of the method: as §2
[19] = test system: T47D; assay: Growth inhibition of human T47D cells after 48 hrs by SRB assay; summary of the method: as §2
[20] = test system: CCRF-CEM; assay: Growth inhibition of human CCRF-CEM cells after 48 hrs by SRB assay; summary of the method: as §2
[21] = test system: KM12; assay: Growth inhibition of human KM12 cells after 48 hrs by SRB assay; details: KM12, 48 h; summary of the method: as §2
[22] = test system: HCT-15; assay: Growth inhibition of human HCT15 cells after 48 hrs by SRB assay; details: HCT-15, 48 h; summary of the method: as §2
[23] = test system: U-251; assay: Growth inhibition of human U251 cells after 48 hrs by SRB assay; details: U-251, 48 h; summary of the method: as §2
[24] = test system: MCF7; assay: Growth inhibition of human MCF7 cells after 48 hrs by SRB assay; details: MCF7, 48 h; summary of the method: as §2
[25] = test system: CAKI-1; assay: Growth inhibition of human Caki1 cells after 48 hrs by SRB assay; details: CAKI-1, 48 h; summary of the method: as §2
[26] = test system: IGROV-1; assay: Growth inhibition of human IGROV1 cells after 48 hrs by SRB assay; details: IGROV-1, 48 h; summary of the method: as §2
[27] = test system: SN12C; assay: Growth inhibition of human SN12C cells after 48 hrs by SRB assay; summary of the method: as §2
[28] = test system: OVCAR-3; assay: Growth inhibition of human OVCAR-3 cells after 48 hrs by SRB assay; details: OVCAR-3, 48 h; summary of the method: as §2
[29] = test system: ACHN; assay: Growth inhibition of human ACHN cells after 48 hrs by SRB assay; summary of the method: as §2
[30] = test system: MDA-MB-435; assay: Growth inhibition of human MDA-MB-435 cells after 48 hrs by SRB assay; details: MDA-MB-435, 48 h; summary of the method: as §2
[31] = Growth inhibition of human Hs 578T cells after 48 hrs by SRB assay; summary of the method: as §2
[32] = test system: MOLT-4; assay: Growth inhibition of human MOLT4 cells after 48 hrs by SRB assay; details: MOLT-4, 48 h; summary of the method: as §2
[33] = test system: MDA-MB-231; assay: Growth inhibition of human MDA-MB-231 cells after 48 hrs by SRB assay; details: MDA-MB-231, 48 h; summary of the method: as §2
[34] = test system: NCI-H460; assay: Growth inhibition of human NCI-H460 cells after 48 hrs by SRB assay; details: NCI-H460, 48 h, read-out: pTGI (converted); summary of the method: as §2
[35] = test system: DU-145; assay: Anticancer activity against human DU145 cells assessed as cell growth at 10 uM after 48 hrs by SRB assay; details: DU-145, 48 h, read-out: Activity; summary of the method: as §1
[36] = test system: UO-31; assay: Growth inhibition of human UO31 cells after 48 hrs by SRB assay; details: UO-31, 48 h; summary of the method: as §2
[37] = test system: HOP-62; assay: Growth inhibition of human HOP62 cells after 48 hrs by SRB assay; details: HOP-62, 48 h; summary of the method: as §2

O=C1N=C(N2N=C(c3ccccc3)CC2c2ccccc2O)/C(=C/c2ccc(O)cc2)S1 (stereo not drawn)
GI50 [1]: 1660 nM | TGI ([1]; read-out: pTGI (converted)): 4900 nM | growth at 10 µM [2]: -96.3% | GI50 [3]: 1700 nM | TGI ([3]; read-out: pTGI (converted)): 3310 nM | GI50 [4]: 1700 nM | TGI [4]: 3310 nM | GI50 [5]: 1780 nM | GI50 [6]: 1860 nM | TGI [6]: 4470 nM | growth at 10 µM [7]: 1.13% | GI50 [8]: 1950 nM | TGI [8]: 5250 nM | GI50 [9]: 1910 nM

O=C1N=C(N2N=C(c3ccccc3)CC2c2ccccc2O)S/C1=C\c1ccccc1Cl (stereo not drawn)
growth at 10 µM [10]: 45.6% | growth at 10 µM [7]: 102%

O=C1N=C(N2N=C(c3ccccc3)CC2c2ccccc2O)/C(=C/c2ccc(Cl)cc2)S1 (stereo not drawn)
GI50 [11]: 1860 nM | TGI [11]: 3550 nM

O=C1N=C(N2N=C(c3ccccc3)CC2c2ccccc2O)CS1 (stereo not drawn)
growth at 10 µM [12]: -5.39% | growth at 10 µM [7]: 83.6%

COc1cc(/C=C2/SC(N3N=C(c4ccccc4)CC3c3ccccc3O)=NC2=O)cc(OC)c1O (stereo not drawn)
GI50 [13]: 1550 nM | TGI ([13]; read-out: pTGI (converted)): 2950 nM | GI50 [14]: 2000 nM | TGI ([14]; read-out: pTGI (converted)): 4900 nM | GI50 [15]: 1780 nM | TGI ([15]; read-out: pTGI (converted)): 3980 nM | GI50 [16]: 1550 nM | TGI ([16]; read-out: pTGI (converted)): 3090 nM | GI50 [17]: 1780 nM | TGI ([17]; read-out: pTGI (converted)): 3720 nM | GI50 [18]: 1860 nM | TGI ([18]; read-out: pTGI (converted)): 4470 nM | GI50 [4]: 1910 nM | TGI [4]: 10500 nM | GI50 [19]: 1780 nM | TGI ([19]; read-out: pTGI (converted)): 3980 nM | GI50 [6]: 1700 nM | TGI [6]: 6920 nM | growth at 10 µM [7]: 42.6% | GI50 [20]: 2000 nM | TGI ([20]; read-out: pTGI (converted)): 5620 nM | GI50 [8]: 1740 nM | TGI [8]: 4270 nM | GI50 [21]: 1820 nM | TGI ([21]; read-out: pTGI (converted)): 3630 nM | GI50 [9]: 427 nM | TGI ([9]; read-out: pTGI (converted)): 2820 nM | GI50 [22]: 1230 nM | TGI ([22]; read-out: pTGI (converted)): 2690 nM | GI50 [23]: 1510 nM | TGI ([23]; read-out: pTGI (converted)): 2820 nM | GI50 [24]: 1950 nM | TGI ([24]; read-out: pTGI (converted)): 4900 nM | GI50 [25]: 1020 nM | TGI ([25]; read-out: pTGI (converted)): 3240 nM | GI50 [26]: 1580 nM | TGI ([26]; read-out: pTGI (converted)): 2880 nM | GI50 [27]: 1580 nM | TGI ([27]; read-out: pTGI (converted)): 4900 nM | GI50 [28]: 1410 nM | TGI ([28]; read-out: pTGI (converted)): 2820 nM | GI50 [29]: 1170 nM | TGI ([29]; read-out: pTGI (converted)): 10200 nM | GI50 [30]: 1820 nM | TGI ([30]; read-out: pTGI (converted)): 3630 nM | GI50 [31]: 1380 nM | TGI ([31]; read-out: pTGI (converted)): 3720 nM | GI50 [32]: 1700 nM | GI50 [11]: 1550 nM | TGI [11]: 2950 nM | GI50 [33]: 1450 nM | TGI ([33]; read-out: pTGI (converted)): 3020 nM | TGI [34]: 3310 nM | growth at 10 µM [35]: -57% | GI50 [36]: 1910 nM | TGI ([36]; read-out: pTGI (converted)): 4270 nM | GI50 [37]: 759 nM | TGI ([37]; read-out: pTGI (converted)): 15500 nM
